Measurements as given in ChEMBL document CHEMBL3400112, “Design, syntheses, and pharmacological characterization of 17-cyclopropylmethyl-3,14β-dihydroxy-4,5α-epoxy-6α-(isoquinoline-3'-carboxamido)morphinan analogues as opioid receptor ligands” (Bioorg Med Chem, 2015).
pEC50, pIC50, pKi: −log10 of the molar value. The source made the active and inactive calls. The rule behind the calls is not given here.

How the values were obtained:
[1] = biological target: Kappa-type opioid receptor (Mus musculus) (UniProt P33534); experiment: Agonist activity at mouse KOR expressed in CHO cells after […] by [35S]GTPgammaS binding assay relative to (+/-)-trans-U50488; assay type: functional, cell-based
Sequence of Kappa-type opioid receptor (Mus musculus) (P33534 whole entry): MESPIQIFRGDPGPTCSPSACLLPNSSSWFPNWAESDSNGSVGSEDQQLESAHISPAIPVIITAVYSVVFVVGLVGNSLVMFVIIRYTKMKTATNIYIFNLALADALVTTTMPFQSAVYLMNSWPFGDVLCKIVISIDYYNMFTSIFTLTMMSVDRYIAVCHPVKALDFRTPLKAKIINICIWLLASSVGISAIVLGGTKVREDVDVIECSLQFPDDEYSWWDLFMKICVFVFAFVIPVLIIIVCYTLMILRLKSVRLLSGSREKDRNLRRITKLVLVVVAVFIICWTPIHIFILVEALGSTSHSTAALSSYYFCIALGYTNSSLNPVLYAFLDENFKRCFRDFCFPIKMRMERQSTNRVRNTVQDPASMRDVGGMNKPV

[2] = biological target: T1, Delta-type opioid receptor (Mus musculus, UniProt P32300); experiment: Agonist activity at mouse DOR expressed in CHO cells after […] by [35S]GTPgammaS binding assay; assay type: functional, cell-based
T1 sequence (P32300 whole entry): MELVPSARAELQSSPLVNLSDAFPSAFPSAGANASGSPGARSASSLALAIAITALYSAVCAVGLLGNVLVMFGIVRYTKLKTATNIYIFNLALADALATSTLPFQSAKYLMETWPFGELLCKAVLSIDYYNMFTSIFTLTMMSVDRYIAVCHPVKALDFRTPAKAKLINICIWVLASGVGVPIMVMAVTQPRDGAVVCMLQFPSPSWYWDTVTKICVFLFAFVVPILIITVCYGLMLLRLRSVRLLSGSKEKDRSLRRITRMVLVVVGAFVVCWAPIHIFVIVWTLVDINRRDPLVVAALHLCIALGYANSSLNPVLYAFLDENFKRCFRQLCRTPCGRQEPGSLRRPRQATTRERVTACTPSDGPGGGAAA

Mus musculus [3] = experiment: Reversal of morphine-induced antinociceptive activity in sc dosed Swiss-Webster mouse administered 5 mins prior to morphine challenge measured after 20 mins by warm water tail-flick test relative to control; assay type: functional
[4] = biological target: T2, Kappa-type opioid receptor (Mus musculus, UniProt P33534); experiment: Agonist activity at mouse KOR expressed in CHO cells after […] by [35S]GTPgammaS binding assay; assay type: functional, cell-based
T2 sequence (P33534 whole entry): as the sequence (P33534 whole entry) above

[5] = biological target: Delta-type opioid receptor (Mus musculus) (UniProt P32300); experiment: Agonist activity at mouse DOR expressed in CHO cells after […] by [35S]GTPgammaS binding assay relative to SNC80; assay type: functional, cell-based
Sequence of Delta-type opioid receptor (Mus musculus) (P32300 whole entry): as the sequence (P32300 whole entry) above

Mus musculus [6] = experiment: Antinociceptive activity in sc dosed Swiss-Webster mouse after 20 mins by warm water tail-flick test relative to control; assay type: functional
Mu-type opioid receptor [7] = biological target: T3, Mu-type opioid receptor (Homo sapiens, UniProt P35372); experiment: Antagonist activity at human MOR expressed in CHO cells assessed as inhibition of DAMGO-induced increase in intracellular Ca2+ level incubated for 15 mins prior to DAMGO addition by microplate reader analysis; assay type: functional, cell-based
T3 sequence (P35372 whole entry): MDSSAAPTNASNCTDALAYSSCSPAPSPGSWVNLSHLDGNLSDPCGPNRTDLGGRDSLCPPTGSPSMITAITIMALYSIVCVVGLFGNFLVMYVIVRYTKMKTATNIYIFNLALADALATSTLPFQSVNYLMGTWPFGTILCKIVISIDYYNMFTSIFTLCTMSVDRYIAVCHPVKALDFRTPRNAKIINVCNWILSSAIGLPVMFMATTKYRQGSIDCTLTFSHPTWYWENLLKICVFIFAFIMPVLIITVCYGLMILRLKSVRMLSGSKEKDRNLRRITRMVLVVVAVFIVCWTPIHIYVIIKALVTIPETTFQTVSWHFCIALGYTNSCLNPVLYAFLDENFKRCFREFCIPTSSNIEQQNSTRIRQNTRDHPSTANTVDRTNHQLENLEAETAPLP

[8] = biological target: T2, Kappa-type opioid receptor; experiment: Partial agonist activity at mouse KOR expressed in CHO cells after […] by [35S]GTPgammaS binding assay; assay type: functional, cell-based
Mu-type opioid receptor [9] = biological target: T3, Mu-type opioid receptor; experiment: Agonist activity at human MOR expressed in CHO cells assessed as increase in intracellular Ca2+ level after 30 mins by microplate reader analysis; assay type: functional, cell-based
How it was run: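 Gαqi5-transfected hMOR-CHO cells (DMEM/F12, 10% FBS, hygromycin B, 37 °C/5% CO2), plated 4 h post-transfection, grown 24 h, loaded 30 min with Fluo-4 AM plus probenecid in HBSS:HEPES. Test agent at varying concentrations in triplicate added after 15 s of reading. Fluorescence 494/516 nm over 120 s; at least three independent experiments.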

[10] = biological target: T2, Kappa-type opioid receptor; experiment: Displacement of [3H]diprenorphine from mouse KOR expressed in CHO cells after […]; assay type: cell-based
Mu-type opioid receptor [11] = biological target: T4, Mu-type opioid receptor (Mus musculus, UniProt P42866); experiment: Displacement of [3H]naloxane from mouse MOR expressed in CHO cells after […]; assay type: cell-based
T4 sequence (P42866 whole entry): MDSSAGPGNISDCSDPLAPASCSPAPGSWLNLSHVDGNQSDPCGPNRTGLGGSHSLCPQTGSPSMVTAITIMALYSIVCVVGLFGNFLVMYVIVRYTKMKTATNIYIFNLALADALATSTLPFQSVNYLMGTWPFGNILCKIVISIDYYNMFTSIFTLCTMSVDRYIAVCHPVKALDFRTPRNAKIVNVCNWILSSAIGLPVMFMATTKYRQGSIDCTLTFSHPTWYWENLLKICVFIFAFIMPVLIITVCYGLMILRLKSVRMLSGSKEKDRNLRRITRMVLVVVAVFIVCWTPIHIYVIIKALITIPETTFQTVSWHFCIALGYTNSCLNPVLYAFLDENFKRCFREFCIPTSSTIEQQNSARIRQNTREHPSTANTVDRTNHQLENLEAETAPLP

[12] = biological target: T1, Delta-type opioid receptor; experiment: Displacement of [3H]naltrindole from mouse DOR expressed in CHO cells after […]; assay type: cell-based
Mus musculus [13] = organism: Mus musculus; experiment: Selectivity ratio of Ki for mouse KOR to Ki for mouse MOR
[14] = biological target: Mu-type opioid receptor (Mus musculus) (UniProt P42866); experiment: Stimulation of mouse MOR expressed in CHO cells after […] by [35S]GTPgammaS binding assay relative to DAMGO; assay type: functional, cell-based
Sequence of Mu-type opioid receptor (Mus musculus) (P42866 whole entry): as above

Mus musculus [15] = organism: Mus musculus; experiment: Selectivity ratio of Ki for mouse DOR to Ki for mouse MOR
Mu-type opioid receptor [16] = biological target: T4, Mu-type opioid receptor; experiment: Stimulation of mouse MOR expressed in CHO cells after […] by [35S]GTPgammaS binding assay; assay type: functional, cell-based
Mus musculus [17] = experiment: Antinociceptive activity in Swiss-Webster mouse at 10 mg/kg, sc after 20 mins by warm water tail-flick test relative to control; assay type: functional; conditions: route subcutaneous
Mus musculus [18] = experiment: Reversal of morphine-induced antinociceptive activity in Swiss-Webster mouse at 1 mg/kg, sc administered 5 mins prior to morphine challenge measured after 20 mins by warm water tail-flick test relative to control; assay type: functional
Mus musculus [19] = experiment: Reversal of morphine-induced antinociceptive activity in Swiss-Webster mouse assessed as wet-dog shakes at 30 to 100 mg/kg, sc measured after 3 mins up to 20 mins; assay type: functional, organism-based
How it was run: (§1)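 After 72 h and 30 min habituation in an observation chamber, withdrawal was precipitated by s.c. test agent. Escape jumps and wet-dog shakes counted over 20 min, starting within 3 min of dosing; at least six mice per dose.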

[20] = biological target: Delta-type opioid receptor (Mus musculus) (UniProt P32300); experiment: Agonist activity at mouse DOR expressed in CHO cells after […] by [35S]GTPgammaS binding assay relative to naltrexone; assay type: functional, cell-based
Mus musculus [21] = organism: Mus musculus; experiment: Selectivity ratio of EC50 for mouse DOR to EC50 for mouse MOR
Mus musculus [22] = organism: Mus musculus; experiment: Selectivity ratio of EC50 for mouse KOR to EC50 for mouse MOR
Mus musculus [23] = experiment: Reversal of morphine-induced antinociceptive activity in Swiss-Webster mouse assessed as escape jumps at 30 to 100 mg/kg, sc measured after 3 mins up to 20 mins; assay type: functional, organism-based; how it was run: as §1
Mus musculus [24] = experiment: Induction of escape jumps in Swiss-Webster mouse at 30 mg/kg, sc measured after 3 mins up to 20 mins; assay type: organism-based; parameters: dose 30 mg/kg, route subcutaneous; conditions: in vivo; how it was run: as §1
Mus musculus [25] = experiment: Induction of wet-dog shakes in Swiss-Webster mouse at 30 mg/kg, sc measured after 3 mins up to 20 mins; assay type: organism-based; parameters: dose 30 mg/kg, route subcutaneous; conditions: in vivo; how it was run: as §1

Compound	pKi [10]	pKi (Mu-type opioid receptor [11])	pKi [12]	Ratio Ki (Mus musculus [13])	Emax [14]	Ratio Ki (Mus musculus [15])	pEC50 (Mu-type opioid receptor [16])	also measured
O=C(N[C@H]1CC[C@@]2(O)[C@H]3Cc4ccc(O)c5c4[C@@]2(CCN3CC2CC2)[C@H]1O5)c1cc2ccccc2cn1								Emax [1]: 13.1%; pEC50 [2]: 7.01; AD50 (Mus musculus [3]): 0.45 mg/kg; pEC50 [4]: 7.96; Emax [5]: 53.5%
COc1c(C(=O)N[C@H]2CC[C@@]3(O)[C@H]4Cc5ccc(O)c6c5[C@@]3(CCN4CC3CC3)[C@H]2O6)nc(Cl)c2ccccc12								ED50 (Mus musculus [6]): 0.73 mg/kg; pIC50 (Mu-type opioid receptor [7]): 7.63; inhibition (Mu-type opioid receptor [7]): Dose-dependent effect; pEC50 [2]: 7.49; Emax [5]: 54.8%; pEC50 [8]: 7.58; Activity (Mu-type opioid receptor [9]): inactive
COc1cc2cnc(C(=O)N[C@H]3CC[C@@]4(O)[C@H]5Cc6ccc(O)c7c6[C@@]4(CCN5CC4CC4)[C@H]3O7)cc2cc1OC	7.21	7.87	7.16	5.2	14%	4.6	7.07	
O=C(CNC(=O)c1cc2ccccc2cn1)N[C@H]1CC[C@@]2(O)[C@H]3Cc4ccc(O)c5c4[C@@]2(CCN3CC2CC2)[C@H]1O5				3.4		0.2		
O=C(N[C@H]1CC[C@@]2(O)[C@H]3Cc4ccc(O)c5c4[C@@]2(CCN3CC2CC2)[C@H]1O5)c1ncc2ccccc2c1O								MPE (Mus musculus [17]): <20%
O=C(Cc1cc2ccccc2cn1)N[C@H]1CC[C@@]2(O)[C@H]3Cc4ccc(O)c5c4[C@@]2(CCN3CC2CC2)[C@H]1O5				10		0.9		
O=C(N[C@H]1CC[C@@]2(O)[C@H]3Cc4ccc(O)c5c4[C@@]2(CCN3CC2CC2)[C@H]1O5)c1cc2ccc([N+](=O)[O-])cc2cn1	7.80	8.44	7.26	16	13.4%	4.5	7.37	Activity (Mus musculus [18]): inactive
CN1Cc2ccccc2C[C@H]1C(=O)N[C@H]1CC[C@@]2(O)[C@H]3Cc4ccc(O)c5c4[C@@]2(CCN3CC2CC2)[C@H]1O5				3.2		2.3		
CN(C)c1ccc2cc(C(=O)N[C@H]3CC[C@@]4(O)[C@H]5Cc6ccc(O)c7c6[C@@]4(CCN5CC4CC4)[C@H]3O7)ncc2c1	7.06	8.36	7.16	16	6.32%	20	8.33	Activity (Mus musculus [18]): inactive
O=C(N[C@H]1CC[C@@]2(O)[C@H]3Cc4ccc(O)c5c4[C@@]2(CCN3CC2CC2)[C@H]1O5)c1ncc2ccccc2n1				71		4.6		
O=C(CCc1cc2ccccc2cn1)N[C@H]1CC[C@@]2(O)[C@H]3Cc4ccc(O)c5c4[C@@]2(CCN3CC2CC2)[C@H]1O5				12		2.4		
CN(C)c1ccc2c(c1)CN(C)C(C(=O)N[C@H]1CC[C@@]3(O)[C@H]4Cc5ccc(O)c6c5[C@@]3(CCN4CC3CC3)[C@H]1O6)C2 (some centres not stated)	8.31	8.75	8.35	2.5	26.2%	2.7	7.94	
Cc1nc(C(=O)N[C@H]2CC[C@@]3(O)[C@H]4Cc5ccc(O)c6c5[C@@]3(CCN4CC3CC3)[C@H]2O6)cc2ccccc12								MPE (Mus musculus [17]): <20%
O=C(N[C@H]1CC[C@@]2(O)[C@H]3Cc4ccc(O)c5c4[C@@]2(CCN3CC2CC2)[C@H]1O5)c1nc(Cl)c2ccccc2c1O				24		25		
N#Cc1nc(C(=O)N[C@H]2CC[C@@]3(O)[C@H]4Cc5ccc(O)c6c5[C@@]3(CCN4CC3CC3)[C@H]2O6)cc2ccccc12				131		10		MPE (Mus musculus [17]): 56.9%
O=C(N[C@H]1CC[C@@]2(O)[C@H]3Cc4ccc(O)c5c4[C@@]2(CCN3CC2CC2)[C@H]1O5)c1cc2cc([N+](=O)[O-])ccc2cn1	7.55	8.24	7.02	16	12.5%	4.9	7.50	Activity (Mus musculus [19]): inactive; Emax [1]: 21.1%; Ratio [20]: 10; Ratio EC50 (Mus musculus [21]): 3.4; Ratio EC50 (Mus musculus [22]): 2; Activity (Mus musculus [23]): inactive; MPE (Mus musculus [18]; route subcutaneous): 8.9%; pIC50 (Mu-type opioid receptor [7]): 5.56; inhibition (Mu-type opioid receptor [7]): Dose-dependent effect; Activity (Mus musculus [24]): Non-toxic; pEC50 [2]: 6.97; AD50 (Mus musculus [3]): 0.92 mg/kg; pEC50 [4]: 7.20; Emax [5]: 67.7%; Activity (Mus musculus [25]): Non-toxic; Activity (Mu-type opioid receptor [9]): inactive
